Active and inactive are the calls of the source. The rule behind the calls is not given here.

Series [1] concerns the target T1, Non-receptor tyrosine-protein kinase TYK2 (Homo sapiens, UniProt P29597). The series is described as follows: Inhibition of TYK2 (unknown origin) at 0.1 uM preincubated for 20 mins followed by [33P]ATP addition measured after 120 mins by Hotspot assay relative to control. In outline:
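Radiometric HotSpot kinase assay. Buffer: 20 mM HEPES pH 7.5, 10 mM MgCl2, 1 mM EGTA, 0.02% Brij35, 0.02 mg/mL BSA, 0.1 mM Na3VO4, 2 mM DTT, 1% DMSO. Compound added about 20 min before ATP/[33P]ATP (10 μM final). Reactions run 120 min at 25 °C, spotted on P81 filters and washed in phosphoric acid. Activity expressed relative to DMSO after background subtraction. Single-concentration panel at 100 nM in duplicate.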

The target in series [2] is Histone deacetylase 5 (Homo sapiens) (UniProt Q9UQL6). The series is described as follows: Inhibition of human recombinant C-terminal His-tagged HDAC5 (656 to 1122 residues) expressed in insect cells at 10 uM preincubated with enzyme followed by acetyl-Lys(trifluoroacetyl)-AMC substrate addition measured after 2 hrs by fluorescence assay relative to control. In outline:
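HDAC enzyme in 50 mM Tris-HCl pH 8.0, 137 mM NaCl, 2.7 mM KCl, 1 mM MgCl2 was pre-incubated with compound dosed from DMSO. The reaction was started with the class IIa substrate acetyl-Lys(trifluoroacetyl)-AMC and run 2 h at 30 °C. Developer with trichostatin A stopped it, and fluorescence (Ex/Em 360/460 nm) was read at plateau. Single test concentration 10 µM.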

The target in series [3] is Histone deacetylase 7 (Homo sapiens) (UniProt Q8WUI4). Nature of the series: Inhibition of human recombinant N-terminal GST-tagged HDAC7 (518 to 991 residues) expressed in insect cells at 10 uM preincubated with enzyme followed by […] addition measured after 2 hrs by fluorescence assay relative to control. In a few lines: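 HDAC enzyme in Tris-HCl pH 8.0 buffer with NaCl, KCl and MgCl2 was pre-incubated with compound from DMSO. Substrate was then added and the reaction ran 2 h at 30 °C. It was stopped with developer containing trichostatin A, and fluorescence (Ex/Em 360/460 nm) was read at plateau. Single test concentration 10 µM.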

Series [4] concerns the target T1, Non-receptor tyrosine-protein kinase TYK2. The series is described as follows: Inhibition of human TYK2 (V877 to C1187 residues) expressed in mammalian expression system assessed as residual activity at 100 nM by KINOMEScan assay relative to control. In outline:
(§1)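 DiscoveRx competition-binding panel of 97 kinases, measuring binding to the kinase ATP site rather than catalytic turnover. The test compound was run at a single 100 nM concentration. Results are given as % of control binding.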

In series [5] the target is T2, Phosphatidylinositol 4,5-bisphosphate 3-kinase catalytic subunit gamma isoform (Homo sapiens, UniProt P48736). Nature of the series: Inhibition of human PI3Kgamma (S144 to A1102 residues) expressed in mammalian expression system assessed as residual activity at 100 nM by KINOMEScan assay relative to control. In a few lines: as §1
Target sequence in this assay (P48736 whole entry, looked up, the tested form may be a part, canonical isoform): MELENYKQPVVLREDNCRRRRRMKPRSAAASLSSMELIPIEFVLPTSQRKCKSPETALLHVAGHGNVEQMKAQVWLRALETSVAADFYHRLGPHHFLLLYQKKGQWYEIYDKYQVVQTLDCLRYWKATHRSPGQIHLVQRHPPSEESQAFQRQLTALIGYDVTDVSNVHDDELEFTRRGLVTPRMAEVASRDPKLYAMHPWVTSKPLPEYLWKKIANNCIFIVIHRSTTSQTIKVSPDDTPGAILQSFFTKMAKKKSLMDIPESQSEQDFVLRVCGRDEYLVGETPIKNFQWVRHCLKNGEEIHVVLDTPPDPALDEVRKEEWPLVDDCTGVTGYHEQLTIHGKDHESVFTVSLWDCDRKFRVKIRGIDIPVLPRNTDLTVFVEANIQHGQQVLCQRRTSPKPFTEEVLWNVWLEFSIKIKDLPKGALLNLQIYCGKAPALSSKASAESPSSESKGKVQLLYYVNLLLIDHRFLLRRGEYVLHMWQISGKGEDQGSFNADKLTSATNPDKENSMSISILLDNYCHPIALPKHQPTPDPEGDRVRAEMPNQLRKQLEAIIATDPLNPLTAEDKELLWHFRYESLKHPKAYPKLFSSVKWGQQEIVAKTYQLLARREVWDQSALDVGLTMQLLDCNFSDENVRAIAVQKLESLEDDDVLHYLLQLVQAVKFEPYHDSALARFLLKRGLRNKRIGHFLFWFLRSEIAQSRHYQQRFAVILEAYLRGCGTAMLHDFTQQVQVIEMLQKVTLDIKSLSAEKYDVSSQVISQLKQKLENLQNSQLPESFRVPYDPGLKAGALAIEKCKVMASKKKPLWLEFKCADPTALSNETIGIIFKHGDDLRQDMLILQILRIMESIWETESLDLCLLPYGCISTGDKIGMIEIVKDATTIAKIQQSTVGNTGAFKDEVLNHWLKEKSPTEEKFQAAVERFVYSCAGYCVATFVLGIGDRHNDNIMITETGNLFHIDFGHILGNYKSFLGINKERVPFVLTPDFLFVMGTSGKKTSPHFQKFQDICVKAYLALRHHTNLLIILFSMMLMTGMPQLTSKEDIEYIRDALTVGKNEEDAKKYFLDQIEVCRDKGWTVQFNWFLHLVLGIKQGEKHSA
A short description of series [6]: Antiproliferative activity against human MDA-MB-231 cells after 72 hrs by MTT assay. The format is functional, cell-based. Conditions: MDA-MB-231, 72 h. For orientation: Formazan colour is commonly taken as a measure of viable cells.
Series [7] concerns the target T2, Phosphatidylinositol 4,5-bisphosphate 3-kinase catalytic subunit gamma isoform. Nature of the series: Inhibition of human PI3Kgamma (S144 to A1102 residues) expressed in mammalian expression system by KINOMEScan assay.
Target sequence in this assay (P48736 whole entry, the tested form may be a part, canonical isoform): as the sequence (P48736 whole entry, looked up, the tested form may be a part, canonical isoform) above
Series [8] addresses Mast/stem cell growth factor receptor Kit (Homo sapiens, UniProt P10721, T670I/V559D). The series is described as follows: Inhibition of human KIT (Y545 to D952 residues) V559D/T670I double mutant expressed in bacterial expression system by KINOMEScan assay.
The nature of series [9]: Antiproliferative activity against human HL60 cells. It is filed as functional, cell-based. Conditions: HL-60.
A short description of another series: cells. The format is functional, cell-based. Conditions: Homo sapiens, HEL 92.1.7, 36 h.
A further series deals with HEL 92.1.7. The series is described as follows: Inhibition of colony formation in HEL 92.1.7 cells harboring JAK2 V617F mutant after 14 to 16 days. The format is functional, cell-based. Conditions: Homo sapiens. In outline: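 HEL cells (200 cells/mL) mixed into methylcellulose semi-solid medium with inhibitor at various concentrations. Incubated 14-16 days, then colonies counted. Data given as mean ± SEM.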

For series [10], the target named is Tyrosine-protein kinase JAK2 (Homo sapiens, UniProt O60674). The series is described as follows: Inhibition of JAK2 in IL-6-stimulated human KMS-12-BM cells assessed as suppression of STAT3 phosphorylation at TY705 residue at 1.5 uM pretreated for 3 hrs followed by IL-6 stimulation by immunoblot method. In a few lines:
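Cells (at least 3x10^6 per condition; KMS-12-BM or MOLM-14) pretreated with compound for 3 h, then stimulated with IL-6 10 ng/mL for 15 min. Cells lysed, equal protein run on SDS-PAGE and transferred to PVDF. Immunoblotted for p-STAT3 (Tyr705), with membranes re-probed for total STAT3. Reference JAK2 inhibitor control at 2 µM (KMS-12-BM) or 0.1 µM (MOLM-14).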

Series [11] has as its system MOLM-14. The series is described as follows: Induction of apoptosis in human MOLM14 cells assessed as live cells at 0.75 uM after 48 hrs by Annexin-V FITC/propidium iodide staining based flow cytometry (reference value: 94 to 94.1%). The format is functional. In outline: (§2)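 MOLM-14 cells treated 48 h at the stated concentrations; doxorubicin as positive control. Stained with Annexin V-FITC and propidium iodide and analysed by flow cytometry (at least 10,000 events). Gated quadrants: Annexin V−/PI− viable, Annexin V+/PI− early apoptotic, Annexin V+/PI+ late apoptotic.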

Series [12] deals with MOLM-14. The series is described as follows: Induction of apoptosis in human MOLM14 cells assessed as late apoptotic cells at 0.75 uM after 48 hrs by Annexin-V FITC/propidium iodide staining based flow cytometry (reference value: 2.1 to 2.2%). The format is functional. In a few lines:
as §2

The test system of series [13] is MOLM-14. The series is described as follows: Induction of apoptosis in human MOLM14 cells assessed as live cells at 1.5 uM after 48 hrs by Annexin-V FITC/propidium iodide staining based flow cytometry (reference value: 94 to 94.1%). The format is functional.
The subject of series [14] is MOLM-14. Nature of the series: Induction of apoptosis in human MOLM14 cells assessed as necrotic cells at 1.5 uM after 48 hrs by Annexin-V FITC/propidium iodide staining based flow cytometry (reference value: 0.1%). The format is functional.
In series [15] the test system is MOLM-14. Nature of the series: Induction of apoptosis in human MOLM14 cells assessed as live cells at 3 uM after 48 hrs by Annexin-V FITC/propidium iodide staining based flow cytometry (reference value: 94 to 94.1%). It is filed as functional. In a few lines:
as §2
On the technique in general: A flow cytometer gives signals particle by particle.

Series [16] relates to MOLM-14. The series is described as follows: Induction of apoptosis in human MOLM14 cells assessed as late apoptotic cells at 3 uM after 48 hrs by Annexin-V FITC/propidium iodide staining based flow cytometry (reference value: 2.1 to 2.2%). It is filed as functional. In a few lines: as §2
Series [17] in a line: Apparent intrinsic clearance in rat liver microsomes at 3 uM preincubated for 5 mins followed by NADPH addition measured after 45 mins by LC-MS/MS analysis. It is filed as ADME. Conditions: read-out: CLH(app). In outline: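 Male and female rat liver microsomes (0.3 mg protein/mL final) with compound at 3 μM final in 0.1 M phosphate buffer pH 7.4. Preincubated 5 min at 37 °C, then started with NADPH (1 mM final). Sampled at 0, 5, 10, 15, 30 and 45 min and quenched with cold acetonitrile containing internal standard. Read by LC-MS/MS; run in triplicate; midazolam (3 μM) as positive control.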
(In general: Microsomes from liver hold many membrane-bound enzymes, among them those of drug oxidation.)

T1 sequence (P29597 whole entry): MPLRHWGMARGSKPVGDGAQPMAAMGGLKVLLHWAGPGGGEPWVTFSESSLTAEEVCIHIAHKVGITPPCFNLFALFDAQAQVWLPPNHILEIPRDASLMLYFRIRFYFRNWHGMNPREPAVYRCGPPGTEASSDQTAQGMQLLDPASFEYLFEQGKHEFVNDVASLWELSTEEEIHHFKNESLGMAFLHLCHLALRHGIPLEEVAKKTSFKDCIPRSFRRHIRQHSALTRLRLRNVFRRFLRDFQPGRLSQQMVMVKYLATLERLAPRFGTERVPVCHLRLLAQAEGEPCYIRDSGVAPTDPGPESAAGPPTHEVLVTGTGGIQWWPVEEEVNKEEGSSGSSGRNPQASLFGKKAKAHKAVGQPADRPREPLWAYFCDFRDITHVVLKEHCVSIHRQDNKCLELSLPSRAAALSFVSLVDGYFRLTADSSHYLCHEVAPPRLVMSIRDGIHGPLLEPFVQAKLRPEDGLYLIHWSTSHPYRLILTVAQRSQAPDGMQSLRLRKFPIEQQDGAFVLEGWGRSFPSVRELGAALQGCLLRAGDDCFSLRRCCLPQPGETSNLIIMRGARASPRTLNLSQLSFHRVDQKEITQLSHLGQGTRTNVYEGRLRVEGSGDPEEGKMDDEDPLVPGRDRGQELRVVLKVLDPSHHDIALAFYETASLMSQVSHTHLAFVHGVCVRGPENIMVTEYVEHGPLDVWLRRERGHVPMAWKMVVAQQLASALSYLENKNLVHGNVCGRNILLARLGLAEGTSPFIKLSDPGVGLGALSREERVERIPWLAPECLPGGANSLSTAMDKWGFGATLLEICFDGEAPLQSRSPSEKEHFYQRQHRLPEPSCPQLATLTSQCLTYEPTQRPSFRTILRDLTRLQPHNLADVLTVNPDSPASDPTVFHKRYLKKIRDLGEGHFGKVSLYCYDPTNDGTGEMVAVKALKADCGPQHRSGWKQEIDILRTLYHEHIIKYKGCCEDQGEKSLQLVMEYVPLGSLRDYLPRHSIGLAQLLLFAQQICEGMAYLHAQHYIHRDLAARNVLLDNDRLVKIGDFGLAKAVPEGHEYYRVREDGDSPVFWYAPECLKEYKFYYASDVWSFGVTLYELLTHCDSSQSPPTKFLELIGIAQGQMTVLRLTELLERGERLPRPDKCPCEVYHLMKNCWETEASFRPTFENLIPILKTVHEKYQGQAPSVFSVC
Sequence of Histone deacetylase 7 (Homo sapiens) (Q8WUI4 whole entry, the tested form may be a part): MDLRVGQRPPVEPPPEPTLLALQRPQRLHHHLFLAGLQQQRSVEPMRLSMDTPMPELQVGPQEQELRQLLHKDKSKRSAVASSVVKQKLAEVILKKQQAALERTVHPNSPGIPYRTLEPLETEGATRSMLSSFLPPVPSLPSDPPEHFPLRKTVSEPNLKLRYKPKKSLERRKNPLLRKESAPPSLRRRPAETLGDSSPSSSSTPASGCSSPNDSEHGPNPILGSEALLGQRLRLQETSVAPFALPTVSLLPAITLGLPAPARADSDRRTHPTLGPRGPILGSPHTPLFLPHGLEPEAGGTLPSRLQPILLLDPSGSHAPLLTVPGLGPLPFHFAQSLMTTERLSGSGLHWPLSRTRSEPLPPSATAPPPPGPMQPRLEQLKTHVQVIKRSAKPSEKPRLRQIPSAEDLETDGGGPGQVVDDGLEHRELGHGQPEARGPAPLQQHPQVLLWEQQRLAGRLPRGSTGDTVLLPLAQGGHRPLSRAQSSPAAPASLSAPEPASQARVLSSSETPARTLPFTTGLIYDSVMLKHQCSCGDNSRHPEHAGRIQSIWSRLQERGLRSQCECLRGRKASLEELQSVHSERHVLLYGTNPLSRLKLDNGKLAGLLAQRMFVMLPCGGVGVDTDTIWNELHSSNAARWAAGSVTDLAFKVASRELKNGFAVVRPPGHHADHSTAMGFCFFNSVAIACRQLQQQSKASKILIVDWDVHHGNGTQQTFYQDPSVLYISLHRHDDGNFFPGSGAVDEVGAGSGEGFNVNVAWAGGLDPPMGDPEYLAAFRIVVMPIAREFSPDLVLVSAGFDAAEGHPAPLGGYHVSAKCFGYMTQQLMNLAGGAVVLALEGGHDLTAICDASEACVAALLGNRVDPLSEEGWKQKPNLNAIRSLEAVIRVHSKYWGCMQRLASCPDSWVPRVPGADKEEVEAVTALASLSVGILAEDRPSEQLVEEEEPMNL
Sequence of Histone deacetylase 5 (Homo sapiens) (Q9UQL6 whole entry, the tested form may be a part): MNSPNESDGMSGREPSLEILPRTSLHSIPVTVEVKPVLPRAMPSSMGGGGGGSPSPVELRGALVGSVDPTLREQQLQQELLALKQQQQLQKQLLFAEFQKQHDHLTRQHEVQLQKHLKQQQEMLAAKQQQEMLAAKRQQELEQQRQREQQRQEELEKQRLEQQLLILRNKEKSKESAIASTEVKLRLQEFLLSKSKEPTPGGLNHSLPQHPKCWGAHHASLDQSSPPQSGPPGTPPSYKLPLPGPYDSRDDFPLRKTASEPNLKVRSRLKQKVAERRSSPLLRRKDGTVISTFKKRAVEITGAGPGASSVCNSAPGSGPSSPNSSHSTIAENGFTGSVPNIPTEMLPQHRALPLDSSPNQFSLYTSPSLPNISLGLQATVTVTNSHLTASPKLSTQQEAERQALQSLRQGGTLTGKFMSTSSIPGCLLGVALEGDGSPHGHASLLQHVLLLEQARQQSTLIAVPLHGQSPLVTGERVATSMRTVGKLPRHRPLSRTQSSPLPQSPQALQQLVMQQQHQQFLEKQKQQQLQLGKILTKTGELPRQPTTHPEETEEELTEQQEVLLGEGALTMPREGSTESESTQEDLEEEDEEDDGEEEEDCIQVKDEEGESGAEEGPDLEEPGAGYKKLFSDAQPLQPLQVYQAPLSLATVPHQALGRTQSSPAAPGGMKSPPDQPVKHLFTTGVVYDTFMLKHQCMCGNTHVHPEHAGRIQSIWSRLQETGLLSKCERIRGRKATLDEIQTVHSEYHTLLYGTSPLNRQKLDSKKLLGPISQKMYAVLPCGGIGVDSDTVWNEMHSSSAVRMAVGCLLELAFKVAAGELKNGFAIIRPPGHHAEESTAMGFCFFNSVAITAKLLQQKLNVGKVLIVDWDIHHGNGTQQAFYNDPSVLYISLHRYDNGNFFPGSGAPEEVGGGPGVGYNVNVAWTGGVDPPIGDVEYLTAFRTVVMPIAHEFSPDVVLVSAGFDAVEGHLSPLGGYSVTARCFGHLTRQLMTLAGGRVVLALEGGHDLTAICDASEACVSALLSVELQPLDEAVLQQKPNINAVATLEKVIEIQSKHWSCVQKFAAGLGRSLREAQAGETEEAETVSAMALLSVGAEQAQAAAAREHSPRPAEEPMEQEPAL

As for `O=C(CCCCCCOc1ccc2cc1COC/C=C/COCc1cccc(c1)-c1ccnc(n1)N2)NO`, the inhibition (as a rule, how much of the control response was suppressed) was 56% in series [1], 16.1% in [2], 1.3% in [3] and “Dose-dependent effect” in the series with HEL 92.1.7. Besides, the Activity in series [4] stood at 4.9%; in series [5], 5.7%; in the series on MOLM-14 [11], 81.7%; in the series on MOLM-14 [12], 5%; in the series with MOLM-14 [13], 74.1%; in the series with MOLM-14 [14], 0.3%. The Activity in the series on MOLM-14 [15] came out at 29.9%; in the series on MOLM-14 [16], 34.3%. The IC50 (as a rule, the midpoint of a concentration-inhibition curve) in series [6] is 1430 nM; in series [7], 10 to 1000 nM; in [8], 1000 to 10000 nM; in series [9], 4000 nM; in the series “cells”, 940 nM. For the same compound, the inhibition entry in series [10] is “Active”. Also, the CLint scaled at 3 µM in [17] is 178 to 272 mL/min/kg.

The values are drawn from ChEMBL document CHEMBL3877241 (J Med Chem, 2016).
